Source: ChEMBL document CHEMBL4390648, “Chemical synthesis, crystal structure, versatile evaluation of their biological activities and molecular simulations of novel pyrithiobac derivatives” (Eur J Med Chem, 2019)
Values after ≈ are worked out from the molar mass of the structure shown. Active and inactive are the calls of the source. The calls are words filed in the database; no cut-off is given here.

Legend:
[1] = system: Candida albicans; experiment: Antifungal activity against Candida albicans isolate 17 grown in RPMI 1640 medium incubated for 24 hrs by microdilution method; format: functional; conditions: isolate 17, 24 h
How it was run: (§1)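 C. albicans standard strain SC5314 and clinical isolates g5 and 17# tested by broth microdilution in YNB or RPMI 1640 medium. Plates incubated at 35 °C for up to 72 h, with visual readings taken at 24 h. MIC taken as the lowest concentration preventing visible growth.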

[2] = system: Ceratobasidium cereale; experiment: Antifungal activity against Rhizoctonia cerealis assessed as reduction in growth at 50 mg/l by mycelium growth rate method relative to control; format: functional
How it was run: (§2)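 Mycelium growth rate method against S. sclerotiorum, P. capsici, P. piricola, R. cerealis, W. anthracnose and R. bakanae. Each compound tested at 50 mg/L, with chlorothalonil and PTB as controls. Relative inhibitory ratio (%) calculated from mycelial growth.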

[3] = system: Candida albicans; experiment: Antifungal activity against Candida albicans SC5314 grown in RPMI 1640 medium incubated for 24 hrs by microdilution method; format: functional; conditions: SC5314, 24 h; how it was run: as §1
[4] = system: Candida albicans; experiment: Inhibition of Candida albicans AHAS catalytic subunit at 10 uM using pyruvate as substrate measured after 30 mins by colorimetric method relative to control
How it was run: (§3)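 Colorimetric assay in 50 mM potassium phosphate pH 7.0 with 50 mM pyruvate, 1 mM thiamine diphosphate, 10 mM MgCl2 and 10 μM FAD. Incubated 30 min at 37 °C for plant AHAS and 30 °C for fungal AHAS. Acetolactate formed was then quantified.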

[5] = system: Candida albicans; experiment: Inhibition of Candida albicans AHAS catalytic subunit at 100 uM using pyruvate as substrate measured after 30 mins by colorimetric method relative to control; how it was run: as §3
[6] = system: Candida albicans; experiment: Antifungal activity against Candida albicans isolate g5 grown in RPMI 1640 medium incubated for 24 hrs by microdilution method; format: functional; conditions: isolate g5, 24 h; how it was run: as §1
[7] = system: Candida albicans; experiment: Antifungal activity against Candida albicans SC5314 grown in YNB medium incubated for 24 hrs by microdilution method; format: functional; conditions: SC5314, 24 h; how it was run: as §1
[8] = system: Candida albicans; experiment: Antifungal activity against Candida albicans isolate 17 grown in YNB medium incubated for 24 hrs by microdilution method; format: functional; conditions: isolate 17, 24 h; how it was run: as §1
[9] = system: Candida albicans; experiment: Antifungal activity against Candida albicans isolate g5 grown in YNB medium incubated for 24 hrs by microdilution method; format: functional; conditions: isolate g5, 24 h; how it was run: as §1
[10] = system: Arabidopsis thaliana; experiment: Inhibition of Arabidopsis thaliana AHAS catalytic subunit using pyruvate as substrate at 100 uM measured after 30 mins by colorimetric method relative to control; how it was run: as §3
[11] = system: Arabidopsis thaliana; experiment: Inhibition of Arabidopsis thaliana AHAS catalytic subunit using pyruvate as substrate at 10 uM measured after 30 mins by colorimetric method relative to control; how it was run: as §3
[12] = system: Brassica rapa subsp. oleifera; experiment: Herbicidal activity against Brassica campestris L assessed as inhibition of rape root growth at 100 mg/l root growth incubated for 48 hrs relative to control; format: functional
How it was run: (§4)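 Rape seeds soaked in distilled water for 4 h, then placed on filter paper wetted with inhibitor solution, 15 seeds per 6-cm dish. Germinated in the dark at 28 °C for 48 h. Mean length of 10 roots per plate measured.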

[13] = system: Brassica rapa subsp. oleifera; experiment: Herbicidal activity against Brassica campestris L assessed as inhibition of rape root growth at 10 mg/l root growth incubated for 48 hrs relative to control; format: functional; how it was run: as §4
[14] = system: Sclerotinia sclerotiorum; experiment: Antifungal activity against Sclerotinia sclerotiorum assessed as reduction in growth at 50 mg/l by mycelium growth rate method relative to control; format: functional; how it was run: as §2
[15] = system: Phytophthora capsici; experiment: Antifungal activity against Phytophthora capsici assessed as reduction in growth at 50 mg/l by mycelium growth rate method relative to control; format: functional; how it was run: as §2
[16] = system: Botryosphaeria berengeriana; experiment: Antifungal activity against Physalospora pyricola assessed as reduction in growth at 50 mg/l by mycelium growth rate method relative to control; format: functional; how it was run: as §2
[17] = system: Colletotrichum; experiment: Antifungal activity against Colletotrichum (W. anthracnose) assessed as reduction in growth at 50 mg/l by mycelium growth rate method relative to control; format: functional; how it was run: as §2
[18] = system: Fusarium fujikuroi; experiment: Antifungal activity against Gibberella fujikuroi assessed as reduction in growth at 50 mg/l by mycelium growth rate method relative to control; format: functional; how it was run: as §2
[19] = system: Mythimna separata; experiment: Insecticidal activity against Mythimna separata assessed as larval mortality at 600 mg/l by leaf-dip method; format: functional
[20] = system: Tobacco mosaic virus; experiment: Antiviral activity against Tobacco mosaic virus inoculated in Nicotiana tabacum leaves assessed as passivation by measuring local lesion numbers at 500 mg/l pre-incubated with virus for 30 mins followed by inoculation and measured up to 4 days; format: functional
How it was run: (§5)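 Passivation assay: TMV mixed with an equal volume of compound solution for 30 min, then rubbed onto the left half of N. tabacum L. leaves. The right half received virus mixed with solvent as control. Local lesions counted 3–4 days after inoculation. Compounds tested at 500 or 100 mg/L.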

[21] = system: Tobacco mosaic virus; experiment: Antiviral activity against Tobacco mosaic virus inoculated in Nicotiana tabacum leaves assessed as passivation by measuring local lesion numbers at 100 mg/l pre-incubated with virus for 30 mins followed by inoculation and measured up to 4 days; format: functional; how it was run: as §5
[22] = system: Severe acute respiratory syndrome-related coronavirus; experiment: Inhibition of SARS coronavirus M protease using AVLQSGFRKK as substrate at 20 uM by FRET assay relative to control
How it was run: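 Purified SARS-CoV Mpro assayed by FRET. Protein, compound and substrate were preheated at 37 °C and oscillated. Fluorescence (ex 320/em 405 nm) was read every 5 s for 200 reads.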

Compound	MIC [1] [µg/mL]	inhibition at 50 µg/mL [2] [%]	MIC [3] [µg/mL]	inhibition [4] [%]	inhibition [5] [%]	MIC [6] [µg/mL]	MIC [7] [µg/mL]	MIC [8] [µg/mL]	MIC [9] [µg/mL]	inhibition [10] [%]	inhibition [11] [%]	inhibition (INH) [12] [%]	inhibition (INH) [13] [%]	inhibition at 50 µg/mL [14] [%]	inhibition at 50 µg/mL [15] [%]	inhibition at 50 µg/mL [16] [%]	inhibition at 50 µg/mL [17] [%]	inhibition at 50 µg/mL [18] [%]	inhibition at 500 µg/mL [20] [%]	inhibition [22] [%]	further results
COc1nc(OC)nc(Sc2ccc(C(=O)O)cc2F)n1	> 100	57.1	> 100	52.3	94.9	> 100	> 100	3.12 (≈ 10 µM)	> 100	18.7	13.8	27.6	0	61.1	16.7	53.1	19	6.1	0	89.5	mortality at 600 µg/mL [19]: 30%; inhibition [21]: inactive
COc1cc(OC)nc(Sc2cc(C(F)(F)F)ccc2C(=O)O)n1	> 100	–	> 100	0	31.2	> 100	> 100	> 100	> 100	85.5	51.8	50	24.6	–	–	–	–	–	–	0	–
COc1nc(OC)nc(Sc2ccc(C(=O)O)cc2C(=O)O)n1	> 100	–	> 100	15.6	58.7	> 100	> 100	> 100	> 100	81.7	73.3	20.3	8	–	–	–	–	–	–	0	–
COc1cc(OC)nc(Sc2cc(C(F)(F)F)ccc2C#N)n1	> 100	70.2	> 100	7.9	26.1	> 100	> 100	> 100	> 100	91.6	18	66.1	12.3	11.1	66.7	28.1	26.2	45.5	35.8	29.9	mortality at 600 µg/mL [19]: 65%; inhibition [21]: inactive
NC(=O)c1ncn([C@@H]2O[C@H](CO)[C@@H](O)[C@H]2O)n1 [RIBAVIRIN]	–	–	–	–	–	–	–	–	–	–	–	–	–	–	–	–	–	–	37.6	–	inhibition at 100 µg/mL [21]: 11.9%
COc1cc(OC)nc(Sc2ccc(C(=O)O)cc2C(=O)O)n1	> 100	–	> 100	8	24	> 100	> 100	> 100	> 100	20	5	0	0	–	–	–	–	–	–	0	–
COc1nc(OC)nc(Sc2ccc(C(F)(F)F)cc2C#N)n1	> 100	–	> 100	0	12	> 100	> 100	> 100	> 100	15	11.5	8.5	0	–	–	–	–	–	–	0	–
COc1nc(OC)nc(Sc2cc(Cl)ccc2C#N)n1	> 100	40.5	> 100	0	26.3	> 100	> 100	> 100	> 100	100	43.6	40	34.4	13.9	41.7	37.5	19	30.3	0	–	mortality at 600 µg/mL [19]: 25%; inhibition [21]: inactive
COc1cc(OC)nc(Sc2ccc(C(=O)O)c(C(F)(F)F)c2)n1	> 100	73.8	> 100	2.1	20.6	> 100	> 100	> 100	> 100	77.4	37.7	45.2	0	75	8.3	35.9	14.3	30.3	0	21.7	inhibition [21]: inactive
CNCC(=O)N[C@@H](CO)C(=O)N[C@H]1[C@H](O)[C@@H](O)[C@H](n2ccc(N)nc2=O)O[C@@H]1C(N)=O [NINGNANMYCIN]	–	–	–	–	–	–	–	–	–	–	–	–	–	–	–	–	–	–	56.4	–	inhibition at 100 µg/mL [21]: 27.8%
COc1nc(OC)nc(Oc2cccc(Br)c2)n1	> 100	52.4	> 100	10.6	18.3	> 100	> 100	> 100	> 100	60	6.6	87.4	32.5	61.1	8.3	40.6	16.7	0	19.5	0	inhibition [21]: inactive
COc1nc(OC)nc(Sc2ccc(C#N)cc2C(F)(F)F)n1	> 100	–	> 100	10.5	22	> 100	> 100	> 100	> 100	10	0	5	0	–	–	–	–	–	–	18	–
COc1cc(OC)nc(Sc2ccc(C(F)(F)F)cc2C#N)n1	> 100	–	> 100	3.6	25	> 100	> 100	> 100	> 100	72.3	28.2	25.8	0	–	–	–	–	–	–	0	–
COc1cc(OC)nc(Sc2ccc(C#N)c(C(F)(F)F)c2)n1	> 100	–	> 100	18.6	51.4	> 100	> 100	> 100	> 100	86.2	51.2	33.5	4.7	–	–	–	–	–	–	85	–
CCOc1ccccc1OS(=O)(=O)NC(=O)Nc1nc(OC)cc(OC)n1 [ETHOXYSULFURON]	50 (≈ 126 µM)	–	25 (≈ 62.8 µM)	96.8	98.7	25 (≈ 62.8 µM)	0.39 (≈ 0.979 µM)	0.39 (≈ 0.979 µM)	0.39 (≈ 0.979 µM)	–	–	–	–	–	–	–	–	–	–	–	–
